TRPC4 potent: TRPC4 (mouse) allosteric potentiation. Q9QUQ5. HEK293 TRPC4beta/mu-opioid, DAMGO EC20, Fluo-4 Ca2+ flux; stronger effect = higher value. B-score at 10 µM. hit rate 0.42% among 310,000. AID 2227;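 active = B-score of calcium response area above 5 SD of library B-scores, with initial fluorescence ratio within 5 SD of library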;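 also: B-score of integrated fluorescence ratio over time as area under calcium response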
TRPC6 inh: inhibitors of mouse TRPC6 channel; Q61143; HEK293-TRPC6, membrane potential dye, ACh-evoked depolarization; stronger effect = lower value; B-score at 10 µM; hit rate 1.1% among 310,000;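 active = B-score under library mean minus 3 SD, initial fluorescence not abnormally high, positive integrated signal ratio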;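 also: B-score derived from integrated fluorescence ratio over the kinetic read; more negative B-score means stronger inhibition of depolarization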
Target sequence (Q61143 whole entry, looked up): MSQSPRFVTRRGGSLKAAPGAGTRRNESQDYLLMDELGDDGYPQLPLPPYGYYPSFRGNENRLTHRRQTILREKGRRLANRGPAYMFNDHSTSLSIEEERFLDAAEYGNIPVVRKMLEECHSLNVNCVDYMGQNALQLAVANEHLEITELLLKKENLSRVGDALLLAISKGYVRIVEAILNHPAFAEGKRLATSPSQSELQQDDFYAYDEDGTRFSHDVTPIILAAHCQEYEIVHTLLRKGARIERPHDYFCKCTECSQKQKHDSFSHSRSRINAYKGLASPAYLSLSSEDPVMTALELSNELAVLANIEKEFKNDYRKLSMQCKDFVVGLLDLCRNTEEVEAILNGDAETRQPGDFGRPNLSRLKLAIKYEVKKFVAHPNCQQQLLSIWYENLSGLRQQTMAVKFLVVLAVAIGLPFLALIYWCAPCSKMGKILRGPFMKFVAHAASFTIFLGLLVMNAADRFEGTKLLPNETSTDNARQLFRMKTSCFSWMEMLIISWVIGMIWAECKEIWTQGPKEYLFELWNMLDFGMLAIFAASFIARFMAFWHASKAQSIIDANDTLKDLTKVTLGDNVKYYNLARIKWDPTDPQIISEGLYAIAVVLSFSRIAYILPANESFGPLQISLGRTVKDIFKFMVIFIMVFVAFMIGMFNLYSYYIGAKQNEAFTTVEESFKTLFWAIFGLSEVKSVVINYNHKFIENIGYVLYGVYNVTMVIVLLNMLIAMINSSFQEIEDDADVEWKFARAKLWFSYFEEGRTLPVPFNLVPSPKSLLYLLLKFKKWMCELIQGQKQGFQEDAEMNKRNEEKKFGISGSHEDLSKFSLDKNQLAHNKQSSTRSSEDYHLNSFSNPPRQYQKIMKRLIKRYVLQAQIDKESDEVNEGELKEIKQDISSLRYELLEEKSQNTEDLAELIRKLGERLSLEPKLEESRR
TRPC4 block: TRPC4 (mouse) channel inhibition. AID 2247. HEK293 TRPC4beta/mu-opioid, DAMGO-evoked Fluo4 calcium flux; stronger effect = lower value. hit rate 0.39% among 300,000. Q9QUQ5. B-score at 10 µM;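 active = B-score over 3 SD under the library average, no early fluorescence shift, positive overall ratio signal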
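Assay system: TRPC4beta/mu-opioid receptor HEK293 cell line; compound dosing: single concentration per test compound; detection: Fluo4 Ca2+ flux fluorescence; evaluation: per-well B score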
TRPC6 activator: activators of mouse TRPC6 channel; HEK293-TRPC6 membrane potential dye fluorescence; stronger effect = higher value; B-score at 10 µM; hit rate 0.13% among 310,000; AID 2550;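 active = B-score of the integrated fluorescence ratio above library mean plus 3 SD, and starting fluorescence ratio within library mean plus 5 SD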;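 also: higher score means more depolarization so channel activation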
TRPC4 act: TRPC4 (mouse) channel activation. Q9QUQ5. HEK293 TRPC4beta/mu-opioid, Fluo4 calcium fluorescence; stronger effect = higher value. B-score at 10 µM. hit rate 0.49% among 310,000;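 active = B-score above 5 SD of library B-scores, and initial fluorescence ratio not above library mean plus 5 SD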;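 also: positive B-score marks a calcium rise read as TRPC4 activation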
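Assay system: HEK293 stable line with TRPC4beta plus mu-opioid receptor. Times: dye 45 min RT, read 110 s. Measured by: kinetic Fluo4 calcium fluorescence. Measure: B score of integrated ratio. Controls: assay buffer as low control, maximal DAMGO as high control.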
The depositor's hits bear a star; i = inactive. Hits are enriched below; roughly 2.3% of the tested compounds scored in any of these assays.

SMILES | TRPC4 potent | TRPC6 inh | TRPC4 block | TRPC6 activator | TRPC4 act
COCCCNc1nc(-c2ccncc2)nc2ccccc12 | i | i | i | i | i
COc1cc(/C=C2\SC(=S)N(NS(=O)(=O)c3ccc(C)cc3)C2=O)cc(OC)c1OC | i | i | -6* | i | i
CCCCN(CC)CCCNC(=O)C1c2ccccc2C(=O)N(C)C1c1cn(C)c2ccccc12 (stereo not drawn) | i | i | i | i | 80*
O=C(CC(=O)c1c(F)cccc1Cl)c1ccccc1O | i | i | i | i | 84*
CC(C)(C)c1[nH]nc2c1C(C1C=CCCC1)C(C#N)=C(N)O2 (stereo not drawn) | i | i | i | i | i
CSc1ccccc1C(=O)NC1CCCc2ccccc21 (stereo not drawn) | i | i | i | i | i
COc1ccc(S(=O)(=O)N2CCOCC2)cc1C(=O)N1CCCCC1 | i | i | i | i | i
C=CCn1c(SCCN2CCOCC2)nc2c1c(=O)[nH]c(=O)n2C | 23* | i | i | i | i
O=C1c2ccccc2S(=O)(=O)c2cc(C(=O)N(c3ccccn3)c3ccccn3)ccc21 | i | i | i | i | 135*
COc1ccc(N2C(=O)C3CCCN3C2c2cc(OC)c(OC)c(OC)c2)cc1 (stereo not drawn) | i | i | i | i | i
CCOC(=O)c1ccc(NC(=S)N(CCN2CCCCCC2)Cc2ccco2)cc1 | i | i | i | i | i
COc1ccc(NC(=O)C2CCN(S(=O)(=O)c3cccc4nonc34)CC2)cc1OC | i | i | i | i | i
Cc1ccccc1N(C(=O)c1snc(C(N)=O)c1N)C(C(=O)NCc1ccccc1)c1ccc(O)cc1 (stereo not drawn) | i | i | i | i | i
Cn1ccnc1SCC(=O)Nc1nc2c(F)c(F)c(F)cc2s1 | i | i | i | i | i
Cc1cc(OCCCCCNCCO)cc(C)c1Cl | i | i | i | i | i
CCOc1ccc2ccccc2c1CNCCc1ccc(S(N)(=O)=O)cc1 | i | i | -6* | i | i
CCOCCCNC(=O)c1cccc(OC2CCN(S(C)(=O)=O)CC2)c1 | i | i | i | i | i
N=c1oc2ccc(Cl)cc2cc1C(=O)NC1CCCCCC1 | 18* | i | i | i | i
CCN(CC)CCCNC(=S)N1CCn2c(nc3ccccc32)C1 | i | i | i | i | i
COc1ccc(N/C(C)=C2/C(=O)C(=O)N(CCO)C2c2ccc([N+](=O)[O-])cc2)cc1 (stereo not drawn) | 137* | i | i | i | i
COc1ccc(CC(=O)NCC2CCCN(Cc3ccc(F)cc3F)C2)cc1 (stereo not drawn) | i | i | i | i | i
CCn1c(N2CCN(S(=O)(=O)c3ccc(F)cc3)CC2)nc2ccccc21 | i | i | i | i | i
COc1ccccc1NC(=O)C1CCCN(S(=O)(=O)c2c(C)noc2C)C1 (stereo not drawn) | i | i | i | i | i
Cc1ccc(S(=O)(=O)NC(C)(C)C)cc1C(=O)OC(C)C(=O)NC1CC1 (stereo not drawn) | i | i | i | i | i
COC(=O)[C@@]12CCCCN1[C@H](c1ccc(-c3ccccc3)cc1)[C@@H]1C(=O)N(C)C(=O)[C@@H]12 | 18* | i | i | i | i
SMILES | TRPC4 potent | TRPC6 inh | TRPC4 block | TRPC6 activator | TRPC4 act
CCCCN(CC)CCCNC(=O)c1csc2c1CCCCC2 | i | i | i | i | 111*
CCn1c(N2CCN(Cc3ccc([N+](=O)[O-])cc3)CC2)nc2ccccc21 | 12* | i | i | i | 124*
Cc1c(Cl)cccc1NC(=S)NCC(c1cccnc1)N(C)C (stereo not drawn) | i | i | i | i | 85*
COCCc1nc2ccc(C(=O)N(C)Cc3cccc(-n4nc(C)cc4C)c3)cc2o1 | i | i | i | i | i
CN1CCN(C(=O)c2cccc(COc3cc(Cl)ccc3Cl)c2)CC1 | i | i | i | i | i
Cc1ccc(NC(=S)NC2CCSc3ccccc32)cc1C (stereo not drawn) | i | i | i | i | i

High-throughput results from PubChem.
